From ChEMBL document CHEMBL1165950, “Design and synthesis of new potent anticancer pyrazoles with high FLT3 kinase inhibitory selectivity” (Bioorg Med Chem, 2010)

Tests used:
Type in all cases: functional
[1] = tested on: SF-539; experiment: Cytotoxicity against human SF539 cells assessed as cell growth at 100 nM after 48 hrs by sulforhodamine B assay; conditions: SF-539, 48 h, read-out: Activity
[2] = tested on: SNB-75; experiment: Cytotoxicity against human SNB75 cells assessed as cell growth at 100 nM after 48 hrs by sulforhodamine B assay; conditions: SNB-75, 48 h, read-out: Activity
[3] = tested on: U-251; experiment: Cytotoxicity against human U251 cells assessed as cell growth at 100 nM after 48 hrs by sulforhodamine B assay; conditions: U-251, 48 h, read-out: Activity
[4] = tested on: SK-MEL-2; experiment: Cytotoxicity against human SK-MEL-2 cells assessed as cell growth at 100 nM after 48 hrs by sulforhodamine B assay; conditions: SK-MEL-2, 48 h, read-out: Activity
[5] = tested on: HL-60(TB); experiment: Cytotoxicity against human HL-60(TB) cells assessed as cell growth at 0.01 uM after 48 hrs by sulforhodamine B assay; conditions: HL-60, 48 h, read-out: Activity
Procedure, shortened: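 NCI 60-cell panel. Cells are grown in RPMI 1640 with 5% FBS and 2 mM L-glutamine, seeded at 5000–40,000 cells/well according to doubling time, and preincubated 24 h. Time-zero plates are TCA-fixed. Compound from DMSO stock is given at five 10-fold or 1/2-log concentrations for 48 h at 37 °C, 5% CO2. Suspension cells are fixed with 80% TCA (final 16%) and SRB-stained, with absorbance at 515 nm. Percent growth is derived from Tz, control and test readings.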

[6] = tested on: CAKI-1; experiment: Cytotoxicity against human Caki1 cells assessed as cell growth at 100 nM after 48 hrs by sulforhodamine B assay; conditions: CAKI-1, 48 h, read-out: Activity
[7] = tested on: SN12C; experiment: Cytotoxicity against human SN12C cells assessed as cell growth at 100 nM after 48 hrs by sulforhodamine B assay; conditions: read-out: Activity
[8] = tested on: EKVX; experiment: Cytotoxicity against human EKVX cells assessed as cell growth at 1 uM after 48 hrs by sulforhodamine B assay; conditions: read-out: Activity
[9] = tested on: HOP-92; experiment: Cytotoxicity against human HOP92 cells assessed as cell growth at 1 uM after 48 hrs by sulforhodamine B assay; conditions: HOP-92, 48 h, read-out: Activity
[10] = tested on: Malme-3M; experiment: Cytotoxicity against human MALME-3M cells assessed as cell growth at 10 uM; conditions: read-out: Activity
Procedure, shortened: (§1)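 NCI-60 screen: cells grown in RPMI 1640 with 5% FBS and 2 mM L-glutamine, plated at 5000–40,000 cells/well according to doubling time, and preincubated 24 h at 37 °C, 5% CO2. The single 10 µM dose (DMSO stock) was added, then incubated 48 h. Cells were TCA-fixed and stained with 0.4% SRB, read at 515 nm, and growth % calculated against time-zero and control plates.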

[11] = tested on: EKVX; experiment: Cytotoxicity against human EKVX cells assessed as cell growth at 0.001 uM after 48 hrs by sulforhodamine B assay; conditions: read-out: Activity
[12] = tested on: NCI-H322M; experiment: Cytotoxicity against human NCI-H322M cells assessed as cell growth at 1 uM after 48 hrs by sulforhodamine B assay; conditions: read-out: Activity
[13] = tested on: SF-268; experiment: Cytotoxicity against human SF268 cells assessed as cell growth at 1 uM after 48 hrs by sulforhodamine B assay; conditions: SF-268, 48 h, read-out: Activity
[14] = tested on: SF-539; experiment: Cytotoxicity against human SF539 cells assessed as cell growth at 1 uM after 48 hrs by sulforhodamine B assay; conditions: SF-539, 48 h, read-out: Activity
[15] = tested on: SNB-75; experiment: Cytotoxicity against human SNB75 cells assessed as cell growth at 0.01 uM after 48 hrs by sulforhodamine B assay; conditions: SNB-75, 48 h, read-out: Activity
[16] = tested on: CAKI-1; experiment: Cytotoxicity against human Caki1 cells assessed as cell growth at 0.01 uM after 48 hrs by sulforhodamine B assay; conditions: CAKI-1, 48 h, read-out: Activity
[17] = tested on: KM12; experiment: Cytotoxicity against human KM12 cells assessed as cell growth at 0.001 uM after 48 hrs by sulforhodamine B assay; conditions: KM12, 48 h, read-out: Activity
[18] = tested on: SF-295; experiment: Cytotoxicity against human SF295 cells assessed as cell growth at 0.001 uM after 48 hrs by sulforhodamine B assay; conditions: SF-295, 48 h, read-out: Activity
[19] = tested on: A498; experiment: Cytotoxicity against human A498 cells assessed as cell growth at 0.001 uM after 48 hrs by sulforhodamine B assay; conditions: A498, 48 h, read-out: Activity
Procedure, shortened: (§2)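 NCI-60 five-dose screen. Cells were grown in RPMI 1640 with 5% FBS and 2 mM L-glutamine, plated at 5000–40,000 cells/well and preincubated for 24 h. Time-zero plates were TCA-fixed. DMSO-solubilized drug was added at five concentrations (10-fold or ½-log serial dilutions) for 48 h at 37 °C, 5% CO2. Cells were TCA-fixed, stained with 0.4% SRB and read at 515 nm. Percent growth used time-zero, control and test absorbances.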

[20] = tested on: ACHN; experiment: Cytotoxicity against human ACHN cells assessed as cell growth at 0.001 uM after 48 hrs by sulforhodamine B assay; conditions: read-out: Activity; procedure, shortened: as §2
[21] = tested on: MOLT-4; experiment: Cytotoxicity against human MOLT4 cells assessed as cell growth at 100 nM after 48 hrs by sulforhodamine B assay; conditions: MOLT-4, 48 h, read-out: Activity
[22] = Cytotoxicity against human RPMI8266 cells assessed as cell growth at 100 nM after 48 hrs by sulforhodamine B assay; conditions: read-out: Activity
[23] = tested on: MDA-MB-468; experiment: Growth inhibition of human MDA-MB-468 cells after 48 hrs by sulforhodamine B assay; conditions: MDA-MB-468, 48 h
Procedure, shortened: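 NCI 60-cell screen, five-dose mode. Cells grown in RPMI 1640 with 5% FBS and 2 mM L-glutamine and plated at 5000-40,000 cells/well according to doubling time. After 24 h preincubation, a Tz plate was TCA-fixed. Five concentrations (10-fold or 1/2 log dilutions) were applied for 48 h at 37 °C. SRB staining read at 515 nm. IC50 taken from [(Ti-Tz)/(C-Tz)]×100 = 50.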

[24] = tested on: SR; experiment: Cytotoxicity against human SR cells assessed as cell growth at 10 uM; conditions: read-out: Activity; procedure, shortened: as §1
[25] = tested on: T47D; experiment: Cytotoxicity against human T47D cells assessed as cell growth at 1 uM after 48 hrs by sulforhodamine B assay; conditions: read-out: Activity
[26] = tested on: COLO 205; experiment: Cytotoxicity against human COLO205 cells assessed as cell growth at 10 uM; conditions: read-out: Activity
Procedure, shortened: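 Single-dose NCI-60 screen at 10 µM. Cells were grown in RPMI 1640 with 5% FBS and 2 mM L-glutamine, then treated for 48 h at 37 °C. Protein was measured by SRB staining with absorbance at 515 nm. Percentage growth was recorded, and inhibition percentage was calculated as 100 minus growth percentage.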

[27] = tested on: K562; experiment: Cytotoxicity against human K562 cells assessed as cell growth at 10 uM after 48 hrs by sulforhodamine B assay; conditions: K562, 48 h, read-out: Activity
[28] = tested on: U-251; experiment: Cytotoxicity against human U251 cells assessed as cell growth at 10 uM after 48 hrs by sulforhodamine B assay; conditions: U-251, 48 h, read-out: Activity
[29] = tested on: Malme-3M; experiment: Cytotoxicity against human MALME-3M cells assessed as cell growth at 10 uM after 48 hrs by sulforhodamine B assay; conditions: read-out: Activity
[30] = tested on: UACC-257; experiment: Cytotoxicity against human UACC257 cells assessed as cell growth at 10 uM after 48 hrs by sulforhodamine B assay; conditions: UACC-257, 48 h, read-out: Activity

SMILES | growth at 0.1 µM [1] [%] | growth at 0.1 µM [2] [%] | growth at 0.1 µM [3] [%] | growth at 0.1 µM [4] [%] | growth at 0.01 µM [5] [%] | growth at 0.1 µM [6] [%] | growth at 0.1 µM [7] [%] | growth at 1 µM [8] [%] | growth at 1 µM [9] [%] | growth at 10 µM [10] [%] | growth at 0.001 µM [11] [%] | growth at 1 µM [12] [%] | growth at 1 µM [13] [%] | growth at 1 µM [14] [%] | growth at 0.01 µM [15] [%] | growth at 0.01 µM [16] [%] | growth at 0.001 µM [17] [%] | growth at 0.001 µM [18] [%] | growth at 0.001 µM [19] [%] | growth at 0.001 µM [20] [%] | other results
COc1cc(C)cc(-c2c(-c3ccnc(-c4ccc(N(C)C)cc4)c3)cnn2CC#N)c1 | -29 | 6 | 6 | 14 | 52 | -21 | 28 | 9 | -20 | 103 | 97 | 34 | 24 | 1 | 65 | -6 | 95 | 83 | 94 | 98 | growth at 0.1 µM [21]: 9%; growth at 0.1 µM [22]: 13%; GI50 [23]: 26.1 nM; LC50 (concentration giving 50% net cell kill) [23]: 1040 nM; TGI [23]: 79.8 nM; growth at 10 µM [24]: -6.91%; growth at 1 µM [25]: 19%; growth at 10 µM [26]: -71.1%; growth at 10 µM [27]: -5%; growth at 10 µM [28]: 6%; growth at 10 µM [29]: 13%; growth at 10 µM [30]: 18%
Cc1cc(O)cc(-c2nn(CC#N)cc2-c2ccnc(-c3ccc(Oc4ccccc4)cc3)c2)c1 | 92 | 78 | 88 | 101 | 95 | 75 | 86 | -4 | -67 | 115 | 103 | 35 | 22 | 13 | 79 | 90 | 91 | 99 | 88 | 98 | growth at 0.1 µM [21]: 79%; growth at 0.1 µM [22]: 88%; GI50 [23]: 1790 nM; LC50 (concentration giving 50% net cell kill) [23]: 8280 nM; TGI [23]: 3850 nM; growth at 10 µM [24]: 32.4%; growth at 1 µM [25]: -26%; growth at 10 µM [26]: 28.4%; growth at 10 µM [27]: -2%; growth at 10 µM [28]: -98%; growth at 10 µM [29]: -72%; growth at 10 µM [30]: -93%
Cc1cc(O)cc(-c2nn(CC#N)cc2-c2ccnc(-c3ccc(N(C)C)cc3)c2)c1 | 91 | 77 | 91 | 112 | 97 | 85 | 91 | 29 | 25 | 75 | 96 | 38 | 17 | -34 | 75 | 102 | 91 | 93 | 101 | 94 | growth at 0.1 µM [21]: 89%; growth at 0.1 µM [22]: 96%; GI50 [23]: 1630 nM; LC50 (concentration giving 50% net cell kill) [23]: 9940 nM; TGI [23]: 4020 nM; growth at 10 µM [24]: 20.5%; growth at 1 µM [25]: 5%; growth at 10 µM [26]: 38.9%; growth at 10 µM [27]: -6%; growth at 10 µM [28]: -66%; growth at 10 µM [29]: -19%; growth at 10 µM [30]: -25%
COc1cc(C)cc(-c2nn(CC#N)cc2-c2ccnc(-c3ccc(N(C)C)cc3)c2)c1 | -31 | -8 | 16 | 50 | 97 | 14 | 44 | 28 | 9 | 82 | 91 | 52 | -2 | -35 | 98 | 92 | 93 | 93 | 91 | 95 | growth at 0.1 µM [21]: 39%; growth at 0.1 µM [22]: 57%; GI50 [23]: 181 nM; LC50 (concentration giving 50% net cell kill) [23]: 7240 nM; TGI [23]: 635 nM; growth at 10 µM [24]: 9.06%; growth at 1 µM [25]: 10%; growth at 10 µM [26]: -73.2%; growth at 10 µM [27]: 3%; growth at 10 µM [28]: -32%; growth at 10 µM [29]: 5%; growth at 10 µM [30]: 13%
